According to ChEMBL document CHEMBL1127860, “Design, synthesis, X-ray analysis, and dopamine receptor-modulating activity of mimics of the "C5" hydrogen-bonded conformation in the peptidomimetic 2-oxo-3(R)-[(2(S)-pyrrolidinylcarbonyl)amino]-1- pyrrolidineacetamide” (J Med Chem, 1994):

How the values were obtained:
[1] = target: D(2) dopamine receptor (Bos taurus) (UniProt P20288); test: Binding towards dopamine D2 receptor using [3H]spiroperidol in presence of (Gpp(NH)p)
[2] = Ratio of Rh and RL Inhibitor constants in presence of (Gpp(NH)p)
[3] = target: D(2) dopamine receptor (Bos taurus) (UniProt P20288); test: Tested for the ability to enhance the binding of the dopamine D2 receptor agonist N-propylnorapomorphine (NPA) in the presence of (Gpp(NH)p)
Method in brief: (§1)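 High-affinity [³H]NPA (0.05 nM) binding to bovine striatal membranes, 1 h at 22 °C, then GF/B filtration. Compound at 1, 10 or 100 nM, either with 100 μM Gpp(NH)p added directly or after a 2 h, 4 °C preincubation with Gpp(NH)p and washing. Expressed as % of maximal specific binding in Gpp(NH)p-free membranes. Mean ± SEM of five experiments.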

[4] = target: D(2) dopamine receptor (Bos taurus) (UniProt P20288); test: Percentage of sites in low affinity form for the agonist in the presence of (Gpp(NH)p); assay type: functional
[5] = target: D(2) dopamine receptor (Bos taurus) (UniProt P20288); test: Percentage of sites in high affinity form for the agonist in the presence of (Gpp(NH)p); assay type: functional
[6] = target: D(2) dopamine receptor (Bos taurus) (UniProt P20288); test: Binding towards dopamine D2 receptor using [3H]spiroperidol in the absence of (Gpp(NH)p)
[7] = target: D(2) dopamine receptor (Bos taurus) (UniProt P20288); test: Percentage of sites in high affinity form for the agonist in the absence of (Gpp(NH)p; assay type: functional
[8] = Ratio of Rh and RL Inhibitor constants in absence of (Gpp(NH)p)
[9] = target: D(2) dopamine receptor (Bos taurus) (UniProt P20288); test: Percentage of sites in low affinity form for the agonist in the absence of (Gpp(NH)p); assay type: functional
[10] = target: D(2) dopamine receptor (Bos taurus) (UniProt P20288); test: Tested for the ability to enhance the binding of the dopamine D2 receptor agonist N-propylnorapomorphine (NPA) in the absence of (Gpp(NH)p); method in brief: as §1
[11] = target: D(2) dopamine receptor (Bos taurus) (UniProt P20288)
[12] = target: D(2) dopamine receptor (Bos taurus) (UniProt P20288); remark: listed apart in the source

Chain of D(2) dopamine receptor (Bos taurus) (P20288 whole entry): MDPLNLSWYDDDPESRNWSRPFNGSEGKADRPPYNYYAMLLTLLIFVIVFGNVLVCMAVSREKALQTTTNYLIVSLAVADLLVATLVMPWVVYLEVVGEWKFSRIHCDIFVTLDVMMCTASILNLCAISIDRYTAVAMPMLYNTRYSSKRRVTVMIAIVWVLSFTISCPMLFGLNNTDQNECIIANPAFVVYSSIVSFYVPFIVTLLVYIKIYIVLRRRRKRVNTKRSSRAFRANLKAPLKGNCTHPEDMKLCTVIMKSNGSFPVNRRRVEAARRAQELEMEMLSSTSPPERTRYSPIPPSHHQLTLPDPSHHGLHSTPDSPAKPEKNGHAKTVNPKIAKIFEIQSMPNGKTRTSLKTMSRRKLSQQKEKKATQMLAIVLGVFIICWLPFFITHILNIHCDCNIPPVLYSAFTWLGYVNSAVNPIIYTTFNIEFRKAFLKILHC

KH [1]	Ratio [2]	KL [3]	RL [4]	RH [5]	KH [6]	RH [7]	Ratio [8]	RL [9]	KL [10]	KL [11]	KL [12]	Structure (SMILES)
0.07 nM	0.56	77 nM	64%	36%	0.03 nM	65%	1.91	34%	61 nM	–	–	CC1(C)N2CCC[C@H]2C(=O)N1[C@@H]1CCN(CC(N)=O)C1=O
0.05 nM	0.71	–	59%	42%	0.02 nM	65%	1.97	33%	–	56 nM	64 nM	NC(=O)CN1CC[C@@H](N2CC(=O)N3CCC[C@H]3C2=O)C1=O
